Source: article PMC12789443 (Nature Communications, 2025)

What was measured:
[1] = tested on: E. coli ATCC25922 biofilm; assay: Anti-biofilm assay; type: cell-based
[2] = tested on: E. coli ATCC25922 persister cells; assay: Killing efficacy on persister cells; type: cell-based; conditions: ampicillin 8×MIC
[3] = tested on: S. aureus USA300 persister cells; assay: Killing efficacy on persister cells; type: cell-based; conditions: ciprofloxacin 10×MIC
[4] = tested on: S. aureus-PBGProOx20-P32, S. aureus-ciprofloxacin-P32; assay: Cross resistance; type: cell-based; conditions: 0.5×MIC, P32 bacteria tested against antibiotics
E. coli ATCC25922 [5] = assay: Mice meningitis model; type: in vivo; conditions: 40 mg/kg intraperitoneal daily, 6 times; saline 17%
E. coli ATCC25922 [6] = assay: Mice wound; type: in vivo; conditions: topical, 15 μL of 4 mg/mL every 4 h, 3 times
Summary of the method: (§1)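 Female ICR mice (6–8 weeks), pentobarbital-anaesthetised (75 mg/kg ip), backs shaved; 6-mm full-thickness punch wounds. Bacteria grown in LB (37 °C, 9 h) and dropped onto wounds in saline: S. aureus 3 × 10^6 or E. coli 1 × 10^8 CFU/mL. Treatment in saline started 24 h post-infection; saline controls. Wound tissue excised 4 h after final application for CFU counts; n = 10.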

E. coli ATCC25922 [7] = assay: Drug resistance study; type: cell-based; conditions: continuous treatment at 0.5×MIC
[8] = tested on: E. coli-PBGProOx20-P32, E. coli-moxifloxacin-P32; assay: Cross resistance; type: cell-based; conditions: 0.5×MIC, P32 bacteria tested against antibiotics
S. aureus USA300 LAC [9] = assay: Mice wound; type: in vivo; conditions: topical, 15 μL of 4 mg/mL every 4 h, 3 times
Summary of the method: as §1

S. aureus USA300 LAC [10] = assay: Mice meningitis model; type: in vivo; conditions: 40 mg/kg intraperitoneal daily, 6 times; saline 17%
S. aureus USA300 LAC [11] = assay: Mice subcutaneous infection model; type: in vivo; conditions: 4 mg/mL every 12 h, 3 times
[12] = tested on: S. aureus USA300 LAC biofilm; assay: Anti-biofilm assay; type: cell-based
S. aureus USA300 LAC [13] = assay: In vitro bacterial killing kinetics; type: cell-based; conditions: exponential growth phase; PBGProOx20 2×MIC and 4×MIC, vancomycin 4×MIC

Question: colistin was tested. Which “concentration eradicating mature biofilm” value [1] did it give?
Answer: 256 ×MIC

Question: With `CC1(C)S[C@@H]2[C@H](NC(=O)[C@H](N)c3ccccc3)C(=O)N2[C@H]1C(=O)O` [Ampicillin, ampicillin] as the compound, how does the “persister cell viability under antibiotic” value [2] read?
Answer: maintained sustained viability

Question: With `O=C(O)c1cn(C2CC2)c2cc(N3CCNCC3)c(F)cc2c1=O` [ciprofloxacin] as the compound, how does the “persister cell viability under antibiotic” value [3] read?
Answer: maintained sustained viability

Question: What about the “cross-resistance of bacteria treated for 32 passages” value [4] of the same compound?
Answer: acquired resistance to four quinolone antibiotics and ampicillin

Question: Which “survival rate, meningitis” value (E. coli ATCC25922 [5]) does the source give for `C[C@@H](O)[C@H]1C(=O)N2C(C(=O)O)=C(S[C@@H]3CN[C@H](C(=O)N(C)C)C3)[C@H](C)[C@H]12` [meropenem] here?
Answer: 100%

Question: How did the “reduction of bacteria in infected wounds” value (E. coli ATCC25922 [6]) turn out when `C[C@@H](O)[C@H]1C(=O)N2C(C(=O)O)=C(SCCN=CN)C[C@H]12` [Imipenem, imipenem] was run?
Answer: 2.1 logs

Question: For `COc1c(N2C[C@@H]3CCCN[C@@H]3C2)c(F)cc2c(=O)c(C(=O)O)cn(C3CC3)c12` [moxifloxacin], which “increase in MIC after 32 passages” value (E. coli ATCC25922 [7]) is on record?
Answer: 32 fold

Question: And the “cross-resistance of bacteria treated for 32 passages” value [8]?
Answer: acquired resistance to four quinolone antibiotics and ampicillin

Question: `CN[C@H](CC(C)C)C(=O)N[C@H]1C(=O)N[C@@H](CC(N)=O)C(=O)N[C@H]2C(=O)N[C@H]3C(=O)N[C@H](C(=O)N[C@H](C(=O)O)c4cc(O)cc(O)c4-c4cc3ccc4O)[C@H](O)c3ccc(c(Cl)c3)Oc3cc2cc(c3O[C@@H]2O[C@H](CO)[C@@H](O)[C@H](O)[C@H]2O[C@H]2C[C@](C)(N)[C@H](O)[C@H](C)O2)Oc2ccc(cc2Cl)[C@H]1O` [Vancomycin, vancomycin] was tested. Which “reduction of bacteria in infected wounds” value (S. aureus USA300 LAC [9]) did it give?
Answer: 1.2 logs

Question: And the “survival rate, meningitis” value (S. aureus USA300 LAC [10])?
Answer: 50%

Question: What about the “reduction of bacterial load in infected skin” value (S. aureus USA300 LAC [11]) of the same compound?
Answer: less than 0.5 log CFU/g

Question: What about the “concentration eradicating mature biofilm” value [12] of the same compound?
Answer: poor anti-biofilm activity

Question: And the “eradication in time-killing kinetics” value (S. aureus USA300 LAC [13])?
Answer: unable to eradicate S. aureus
